# ALR inh – human ALR oxidase inhibition via reduced H2O2; P55789; purified ALR, DTT oxidation, H2O2 HRP-luminol luminescence; inhibition, % (test concentration not listed); hit rate 3.8% among 290,000; AID 485317;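 active means mean replicate inhibition above about 79%, with every replicate also reaching it, limit read from the data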
# Target sequence (P55789 whole entry, looked up): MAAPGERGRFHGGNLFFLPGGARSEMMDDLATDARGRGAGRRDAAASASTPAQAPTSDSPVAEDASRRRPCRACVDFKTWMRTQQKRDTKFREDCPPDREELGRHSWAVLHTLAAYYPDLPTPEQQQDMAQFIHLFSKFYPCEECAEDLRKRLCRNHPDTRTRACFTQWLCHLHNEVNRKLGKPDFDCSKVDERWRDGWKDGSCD
# Rtt109 HAT inh – C. albicans Rtt109 histone acetyltransferase inhibition. AID 540336. hit rate 0.16% among 330,000. purified Rtt109/Vps75, ThioGlo CoA-SH fluorescence, 4 h. inhibition, % at 34.9 µM;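 active means inhibition of at least 50% in every replicate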
# Target sequence (Q5AAJ8 whole entry, looked up): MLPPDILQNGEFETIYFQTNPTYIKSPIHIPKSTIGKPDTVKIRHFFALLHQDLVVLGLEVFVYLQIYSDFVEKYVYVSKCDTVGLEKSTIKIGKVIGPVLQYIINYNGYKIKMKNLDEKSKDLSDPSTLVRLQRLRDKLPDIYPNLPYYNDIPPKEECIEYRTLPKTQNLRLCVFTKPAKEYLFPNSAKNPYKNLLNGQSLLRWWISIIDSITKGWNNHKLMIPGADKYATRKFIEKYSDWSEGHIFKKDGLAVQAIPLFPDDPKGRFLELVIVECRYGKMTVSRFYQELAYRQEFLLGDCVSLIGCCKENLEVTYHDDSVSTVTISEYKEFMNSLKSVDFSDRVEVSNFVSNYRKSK
# CAL PDZ FP-1 – inhibitors of human CAL PDZ peptide binding. Q9HD26. purified CAL PDZ, TMR-peptide fluorescence polarization, 1 h. inhibition, % at 24.9 µM. hit rate 0.92% among 300,000;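 active means mean inhibition of at least 30% with at least half of replicates also reaching 30%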
# CAL PDZ FP-2 – blocks peptide binding to human CAL PDZ domain; hit rate 0.02% among 330,000; purified CAL PDZ, TMR-peptide fluorescence polarization, 1 h; Q9HD26; inhibition, % at 20 µM; AID 504414;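 active means highest replicate inhibition of at least 40%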
#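 material = purified tagged CAL PDZ domain construct (CerCALP) | compound dosing = 20 µM, one dose | times = 1 h at RT | measured by = fluorescence polarization from S- and P-plane intensities, G-factor corrected | read-out = inhibition from polarization loss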
# Dyrk1A ADPGlo – inhibitors of rat Dyrk1A kinase. inhibition, % at 12.5 µM. Q63470. AID 504441. hit rate 0.43% among 310,000. ADP-Glo luminescence, NFATc1 peptide; in the data active means inhibition above about 50%
# Numbers stand for hits; – = inactive; ? = inconclusive; · = no result shown; + = active, no number. A selection: hits, their analogues and other compounds. The true share with any hit is near 4.3%.
SMILES,ALR inh,Rtt109 HAT inh,CAL PDZ FP-1,CAL PDZ FP-2,Dyrk1A ADPGlo
CCOc1ccc(N(CC(=O)NN=C2CCN(C)CC2)S(C)(=O)=O)cc1,91,–,–,–,–
COc1ccccc1C(=O)Nc1ccc2nc(SCC(=O)N(C)C)sc2c1,99.7,–,–,–,–
NS(=O)(=O)c1ccc(Nc2nc(-c3ccc(O)cc3)cs2)cc1,?,–,–,–,–
O=C1NCCCc2c1oc1cc(Br)c(O)c(Br)c21,99,–,–,–,66
Cc1ccc(N(CC(=O)NCc2ccc3c(c2)OCO3)S(=O)(=O)c2c(C)noc2C)cc1,97,–,–,–,–
COc1cccc(/C=N/N2CCN(C3c4ccccc4-c4ccccc43)CC2)c1O,–,–,–,–,–
Cc1ccccc1Nc1cc2ccccc2c(=O)[nH]1,–,–,–,–,52.4
Nn1c(SCC(=O)Nc2ccc(OC(F)F)cc2)nnc1-c1ccco1,–,–,–,–,–
Cn1c(CNc2ccc(F)cc2)nc2ccccc21,85,–,–,–,–
Cn1c(Cn2c(=O)sc3ccccc32)nnc1SCC(=O)NCCc1ccccc1,·,–,·,–,–
COc1cc(-c2c(C#N)c(N)nc3[nH]c(=S)[nH]c(=O)c23)ccc1O,99,–,–,–,–
O=C(/C=C/c1ccc(O)c(O)c1)OCCc1ccccc1,98,–,–,–,–
O=C(O)CCN1C(=O)/C(=C\c2ccc(-c3nc4ccccc4s3)o2)SC1=S,98,–,·,–,–
Cn1cc([N+](=O)[O-])c(C(=O)N2CCCCCC2)n1,–,–,–,–,–
Cn1c(CC(=O)Nc2ccccc2F)nnc1SCC(=O)Nc1nncs1,–,–,–,–,–
Cc1ccc(NC(=S)N(CCN2CCOCC2)Cc2cc3cc4c(cc3[nH]c2=O)OCO4)cc1,–,·,52,–,–
CC(=O)c1ccc(O)c(CSC2=NCCS2)c1,·,–,–,–,·
COc1cc(SC#N)ccc1N=Cc1c(C)[nH]n(-c2ccc(C)c(C)c2)c1=O,94,56,–,–,–
Cc1noc(C)c1COC(=O)c1cccc(N(C)C)c1,–,–,–,–,·
COc1ccc(CCN2CCC(CN3C(=S)NC[C@@H]3CC(C)C)CC2)cc1OC,·,–,–,–,·
CCOC(=O)CSc1n[nH]c(NC(=O)CC)n1,·,–,–,–,–
O=C(CC1(CC2=NS(=O)(=O)c3ccccc3N2)CCCC1)NCCc1ccccc1,–,–,·,–,–
CCCOc1ccc(OCCSc2nnc(N)s2)cc1,–,–,–,–,–
O=C(CSc1nnnn1C1CC1)N1CCN(c2ccccc2F)CC1,–,–,–,–,–
COc1cc(/C=C/C(=O)OCC(=O)c2ccc[nH]2)cc(OC)c1OC,–,–,40,–,–
SMILES,ALR inh,Rtt109 HAT inh,CAL PDZ FP-1,CAL PDZ FP-2,Dyrk1A ADPGlo
COc1ccc(/C=C/C(=O)N2CCN(C)CC2)cc1OC,–,–,–,–,–
Cc1cc2nc(/N=C(\N)NC(=O)N3c4ccccc4Sc4ccccc43)nc(C)c2cc1C,92.4,–,–,–,–
CCN1C(=O)c2cccc3c(S(=O)(=O)Nc4ccc(O)c(C(=O)O)c4)ccc1c23,97.6,–,·,–,–
CC(=O)N(CCC1(C(C)C)CCOC(C)(C)C1)C(C)c1cccs1 (stereo not drawn),–,–,·,–,–
COc1ccc(N2C(S)=C(C#N)C(=O)NC2c2ccco2)cc1 (stereo not drawn),?,63,–,–,–
O=C(O)CCn1c(SCc2ccccc2)nc2ccccc21,–,–,–,–,·
CCOc1ccc(-n2c(SCC(=O)Nc3ccc(C(=O)O)cc3)nc3ccccc3c2=O)cc1,·,·,–,–,–
COc1ccc(NC(=O)c2ccc(N3CCOCC3)nc2)cc1,–,–,–,–,–
O=C(Nc1ccc(OC(F)(F)F)cc1)c1cnccn1,–,–,·,–,–
Cc1cc(C)c(O)c(-c2cc(C(=O)Nc3c(C)n(C)n(-c4ccccc4)c3=O)[nH]n2)c1,99,–,–,–,–
O=C(NCc1ccccc1)C1CCN(S(=O)(=O)c2ccc(Cl)cc2)CC1,·,–,–,–,–
Cc1ccc2c(c1)C(c1ccccc1)N(C(=O)c1ccccc1[N+](=O)[O-])CC(=O)N2 (stereo not drawn),–,–,71,–,–
C/C(CC(=O)Nc1ccccc1Br)=N\NC(=O)C(=O)N1CCCC1,–,–,108,–,–
COc1cc2c(cc1OC)CN(c1ccc([N+](=O)[O-])cc1C#N)CC2,86.8,–,–,–,–
COc1ccc(CCN2CC(C(=O)NCCc3cn[nH]c3)CCC2=O)cc1 (stereo not drawn),–,–,–,–,–
Cc1cn(CC(=O)NCc2ccccn2)c(=O)[nH]c1=O,·,–,+,–,–
Cc1ccc2c(c1)N(C(=O)CCC(=O)N1CCC(C(N)=O)CC1)CCO2,–,–,·,–,–
O=C(/C=C/c1ccc(Br)cc1)NC(=S)NNC(=O)c1ccco1,98.5,–,–,–,–
O=C(NC(=S)NCc1nc2ccccc2[nH]1)c1ccccc1F,–,–,–,–,–
Cc1[nH]c(C)c(S(=O)(=O)N2c3ccccc3CC2C)c1C(=O)N1CCCCC1 (stereo not drawn),–,–,–,–,–
CC(C)c1ccc(NC(=S)N2CCN(S(=O)(=O)c3ccccc3)CC2)cc1,–,–,–,–,–
CC(C)=C(NC(=O)c1ccccc1)C(=O)NCCc1nc2ccccc2[nH]1,–,–,38,–,–
CCCN1C(=O)SC(CC(=O)Nc2ccc(C)cc2)C1=O (stereo not drawn),–,–,–,·,–
COc1cccc(-c2nc(CS(=O)CC(=O)NC3CCCC3)c(C)o2)c1 (stereo not drawn),99,–,–,–,–
O=C(O)c1ccc(/C=C/c2nc3ccccc3c(=O)[nH]2)cc1,–,–,+,–,–
SMILES,ALR inh,Rtt109 HAT inh,CAL PDZ FP-1,CAL PDZ FP-2,Dyrk1A ADPGlo
CCOc1cc(-c2cc(-c3ccc(C)o3)nc(N)c2C#N)ccc1O,80,–,–,–,–
CC(=O)c1cnc2nc(SCc3ccc(Cl)cc3)nn2c1C,–,–,178,·,–
Cc1ccsc1CN1CCC(C(=O)NCc2ccccc2Cl)CC1,–,–,59,–,–
O=C1NCCCCC1NS(=O)(=O)c1ccc(F)c(F)c1 (stereo not drawn),–,–,110.1,–,–
CCN(Cc1ccncc1)C(=O)c1ccccc1NS(=O)(=O)c1ccc(F)cc1,–,–,–,–,–
Cc1onc(-c2ccccc2Cl)c1C(=O)NNC(=O)c1ccccc1F,–,–,–,–,–
